Reference: ChEMBL document CHEMBL1649443, “Novel S-adenosylmethionine decarboxylase inhibitors for the treatment of human African trypanosomiasis” (Antimicrob Agents Chemother, 2009)
Activity calls are given as the source filed them.

Legend:
[1] = system: Trypanosoma brucei rhodesiense; test: Antiparasitic activity against Trypanosoma brucei rhodesiense STIB 900 clone after 72 hrs by Alamar blue assay; format: functional, organism-based; settings: STIB 900, 72 h
[2] = Permeability of the compound after 4 hrs by PAMPA assay; format: ADME; settings: read-out: permeability
[3] = Metabolic stability in rat liver microsomes assessed as intrinsic clearance up to 45 mins by LC/MS/MS analysis; format: ADME, Microsome
[4] = Metabolic stability in human liver microsomes assessed as intrinsic clearance up to 45 mins by LC/MS/MS analysis; format: ADME, Microsome
[5] = Metabolic stability in rat hepatocytes assessed as intrinsic clearance up to 45 mins by LC/MS/MS analysis; format: ADME, cell-based, Liver, Hepatocyte
[6] = Metabolic stability in human hepatocytes assessed as intrinsic clearance up to 45 mins by LC/MS/MS analysis; format: ADME, cell-based, Liver, Hepatocyte
CYP3A4 = CYP3A4 (Homo sapiens, UniProt P08684); test: (§1) Inhibition of human cytochrome P450 3A4; settings: human
CYP3A4, sequence (P08684 whole entry): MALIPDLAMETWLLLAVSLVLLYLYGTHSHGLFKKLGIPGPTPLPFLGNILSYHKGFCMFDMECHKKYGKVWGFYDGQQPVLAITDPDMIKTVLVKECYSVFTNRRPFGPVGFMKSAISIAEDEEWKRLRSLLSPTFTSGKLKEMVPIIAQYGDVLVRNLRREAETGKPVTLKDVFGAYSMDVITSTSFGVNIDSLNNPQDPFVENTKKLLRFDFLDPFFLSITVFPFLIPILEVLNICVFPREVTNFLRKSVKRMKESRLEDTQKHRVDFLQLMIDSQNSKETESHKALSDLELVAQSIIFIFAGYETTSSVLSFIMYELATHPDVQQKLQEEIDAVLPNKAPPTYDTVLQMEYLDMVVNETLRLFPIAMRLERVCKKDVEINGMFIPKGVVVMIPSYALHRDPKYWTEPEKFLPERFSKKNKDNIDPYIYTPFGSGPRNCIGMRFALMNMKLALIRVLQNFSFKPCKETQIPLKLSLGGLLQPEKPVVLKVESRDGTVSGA

CYP2D6 = CYP2D6 (Homo sapiens, UniProt P10635); test: (§2) Inhibition of human cytochrome P450 2D6; settings: human
CYP2D6, sequence (P10635 whole entry): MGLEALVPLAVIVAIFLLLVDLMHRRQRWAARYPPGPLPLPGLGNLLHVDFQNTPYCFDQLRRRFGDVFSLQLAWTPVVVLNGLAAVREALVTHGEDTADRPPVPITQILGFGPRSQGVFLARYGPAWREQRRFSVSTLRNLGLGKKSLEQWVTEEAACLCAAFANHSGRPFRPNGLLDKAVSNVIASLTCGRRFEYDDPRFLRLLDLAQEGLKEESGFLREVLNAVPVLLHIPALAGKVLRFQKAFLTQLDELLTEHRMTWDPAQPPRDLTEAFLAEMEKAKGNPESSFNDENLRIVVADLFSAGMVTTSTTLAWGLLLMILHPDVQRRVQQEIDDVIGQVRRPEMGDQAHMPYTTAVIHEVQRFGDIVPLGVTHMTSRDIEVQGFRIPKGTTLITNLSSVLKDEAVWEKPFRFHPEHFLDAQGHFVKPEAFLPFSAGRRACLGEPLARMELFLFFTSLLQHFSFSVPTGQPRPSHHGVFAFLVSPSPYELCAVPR

CYP2C9 = CYP2C9 (Homo sapiens, UniProt P11712); test: (§3) Inhibition of human cytochrome P450 2C9; settings: human
CYP2C9, sequence (P11712 whole entry): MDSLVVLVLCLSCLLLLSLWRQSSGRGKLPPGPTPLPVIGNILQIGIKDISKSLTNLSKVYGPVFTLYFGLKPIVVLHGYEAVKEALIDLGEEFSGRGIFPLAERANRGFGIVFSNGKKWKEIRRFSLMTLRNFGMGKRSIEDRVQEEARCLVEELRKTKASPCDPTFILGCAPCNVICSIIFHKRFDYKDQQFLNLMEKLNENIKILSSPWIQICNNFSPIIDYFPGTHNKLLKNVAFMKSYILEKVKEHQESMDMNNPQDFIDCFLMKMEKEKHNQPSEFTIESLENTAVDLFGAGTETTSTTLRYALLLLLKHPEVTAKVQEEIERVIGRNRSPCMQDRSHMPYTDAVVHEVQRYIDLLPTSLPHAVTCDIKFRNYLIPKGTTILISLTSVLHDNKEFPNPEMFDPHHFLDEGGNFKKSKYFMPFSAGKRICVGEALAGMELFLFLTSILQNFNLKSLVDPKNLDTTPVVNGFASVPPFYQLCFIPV

CYP2C19 = CYP2C19 (Homo sapiens, UniProt P33261); test: (§4) Inhibition of human cytochrome P450 2C19; settings: human
CYP2C19, sequence (P33261 whole entry): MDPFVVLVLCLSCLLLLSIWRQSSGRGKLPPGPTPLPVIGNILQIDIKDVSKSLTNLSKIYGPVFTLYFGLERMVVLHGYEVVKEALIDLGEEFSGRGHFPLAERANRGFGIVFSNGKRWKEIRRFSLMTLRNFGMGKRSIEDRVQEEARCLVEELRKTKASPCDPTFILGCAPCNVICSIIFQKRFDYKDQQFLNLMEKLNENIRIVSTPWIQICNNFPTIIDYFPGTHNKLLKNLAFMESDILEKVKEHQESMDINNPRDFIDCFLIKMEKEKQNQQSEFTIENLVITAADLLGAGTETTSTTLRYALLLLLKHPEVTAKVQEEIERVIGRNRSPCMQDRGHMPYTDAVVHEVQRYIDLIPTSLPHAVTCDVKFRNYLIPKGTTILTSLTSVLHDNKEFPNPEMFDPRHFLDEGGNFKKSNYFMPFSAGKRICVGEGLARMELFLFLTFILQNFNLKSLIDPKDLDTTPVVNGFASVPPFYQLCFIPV

CYP1A2 = target: T1, CYP1A2 (Homo sapiens, UniProt P05177); test: (§5) Inhibition of human cytochrome P450 1A2; settings: human
T1 sequence (P05177 whole entry): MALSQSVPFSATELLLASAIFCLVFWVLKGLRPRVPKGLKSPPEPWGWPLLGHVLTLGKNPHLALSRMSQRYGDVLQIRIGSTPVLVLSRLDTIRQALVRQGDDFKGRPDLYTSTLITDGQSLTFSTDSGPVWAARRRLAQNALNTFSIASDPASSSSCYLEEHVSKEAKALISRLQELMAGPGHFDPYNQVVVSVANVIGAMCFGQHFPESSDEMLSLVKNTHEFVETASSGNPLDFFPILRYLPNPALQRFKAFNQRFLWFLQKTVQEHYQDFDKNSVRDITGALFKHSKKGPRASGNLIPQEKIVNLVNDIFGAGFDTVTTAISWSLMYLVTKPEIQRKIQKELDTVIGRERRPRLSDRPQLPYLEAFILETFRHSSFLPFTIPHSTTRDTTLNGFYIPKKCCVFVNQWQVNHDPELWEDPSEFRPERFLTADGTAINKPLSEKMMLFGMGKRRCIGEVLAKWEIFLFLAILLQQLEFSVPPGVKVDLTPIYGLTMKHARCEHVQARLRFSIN

[7] = Protein binding in human plasma at pH 7.4 after 4 hrs; format: ADME, cell-free; settings: read-out: PPB (converted)
[8] = Protein binding in mouse plasma at pH 7.4 after 4 hrs; format: ADME, cell-free; settings: read-out: PPB (converted)
[9] = Tmax in rat at 10 mg/kg, po; format: ADME, organism-based; parameters: dose 10 mg/kg, route oral; settings: in vivo
Summary of the method: (§6)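 Rat groups of six, split into two subgroups to limit blood collections, dosed i.v. or p.o. Blood sampled at 15 min, 30 min, 2 h, 4 h, 8 h and 24 h. Drug levels measured by LC-MS-MS. Two separate rat studies were run.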

[10] = Cmax in rat at 10 mg/kg, po; format: ADME, organism-based; parameters: dose 10 mg/kg, route oral; settings: in vivo; summary of the method: as §6
[11] = AUC in rat at 3 mg/kg, iv; format: ADME, organism-based; parameters: dose 3 mg/kg, route intravenous; settings: plasma
[12] = AUC in rat at 10 mg/kg, po; format: ADME, organism-based; parameters: dose 10 mg/kg, route oral; settings: plasma; summary of the method: as §6
Rattus norvegicus [13] = test: Half life in rat at 3 mg/kg, iv; format: ADME, organism-based; parameters: dose 3 mg/kg, route intravenous; settings: in vivo
[14] = Half life in rat at 10 mg/kg, po; format: ADME, organism-based; parameters: dose 10 mg/kg, route oral; settings: in vivo; summary of the method: as §6
Rattus norvegicus [15] = test: Volume of distribution at steady state in rat at 3 mg/kg, iv; format: ADME, organism-based; parameters: dose 3 mg/kg, route intravenous; settings: in vivo
[16] = Oral bioavailability in rat at 10 mg/kg, po; format: ADME, organism-based; settings: in vivo; summary of the method: as §6
[17] = AUC in mouse blood at 50 mg/kg, ip administered as single dose; format: ADME, organism-based; parameters: dose 50 mg/kg, route intraperitoneal
[18] = AUC in mouse brain at 50 mg/kg, ip administered as single dose; format: ADME, organism-based; parameters: dose 50 mg/kg, route intraperitoneal
[19] = Half life in mouse at 50 mg/kg, ip administered as single dose; format: ADME, organism-based; parameters: dose 50 mg/kg, route intraperitoneal; settings: in vivo
[20] = Cmax in mouse blood at 50 mg/kg, ip administered as single dose; format: ADME, organism-based; parameters: dose 50 mg/kg, route intraperitoneal
[21] = Cmax in mouse brain at 50 mg/kg, ip administered as single dose; format: ADME, organism-based; parameters: dose 50 mg/kg, route intraperitoneal
[22] = system: Trypanosoma brucei brucei; test: Antiparasitic activity against Trypanosoma brucei brucei STIB 795 infected in mouse assessed as mean survival days at 50 mg/kg, ip qd for 4 days administered on 3rd day of infection (reference value: 6.75 days); format: functional; settings: route intraperitoneal
[23] = system: Trypanosoma brucei brucei; test: Antiparasitic activity against Trypanosoma brucei brucei LAB 110 EATRO infected in mouse assessed as mean survival days at 50 mg/kg/day, ip qd for 7 days administered on 1st day of infection and measured through day 40 post infection; format: functional; settings: route intraperitoneal
Summary of the method: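 Mice in groups of five, infected i.p. on day 0 with 2.5 × 10^5 T. b. brucei LAB 110 EATRO parasites; i.p. dosing began day 1. Parasitemia checked twice weekly by microscopy of at least 20 fields of wet blood smears through day 40, with animals considered cured only when clear through day 40.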

[24] = system: Trypanosoma brucei brucei; test: Antiparasitic activity against Trypanosoma brucei brucei STIB 795 infected in mouse assessed as parasitemia cure incidence at 50 mg/kg, ip qd for 4 days administered on 3rd day of infection; format: functional, organism-based; parameters: dose 50 mg/kg
[25] = system: Trypanosoma brucei brucei; test: Antiparasitic activity against Trypanosoma brucei brucei LAB 110 EATRO infected in mouse assessed as parasitemia cure incidence at 50 mg/kg/day, ip qd for 7 days administered on 1st day of infection and measured through day 40 post infection; format: functional, organism-based
in vivo = settings: mouse, brain, ip, 50 mg/kg
[26] = Kinetic solubility in phosphate-buffered saline at pH 7.4 after 16 to 24 hrs by UV spectrophotometry
[27] = system: Trypanosoma brucei brucei; test: Antiparasitic activity against Trypanosoma brucei brucei LAB 110 EATRO infected in mouse assessed as mean survival days at 50 mg/kg/day, ip administered on 1st day of infection and measured through day 40 post infection; settings: route intraperitoneal
[28] = system: Trypanosoma brucei brucei; test: Antiparasitic activity against Trypanosoma brucei brucei LAB 110 EATRO infected in mouse assessed as parasitemia cure incidence at 50 mg/kg/day, ip administered on 1st day of infection and measured through day 40 post infection
Cytochrome P450 3A4 = Cytochrome P450 3A4 (Homo sapiens, UniProt P08684); test: as §1
Cytochrome P450 3A4, sequence (P08684 whole entry): as the sequence (P08684 whole entry) above

Cytochrome P450 2D6 = Cytochrome P450 2D6 (Homo sapiens, UniProt P10635); test: as §2
Cytochrome P450 2D6, sequence (P10635 whole entry): as the sequence (P10635 whole entry) above

Cytochrome P450 2C9 = Cytochrome P450 2C9 (Homo sapiens, UniProt P11712); test: as §3
Cytochrome P450 2C9, sequence (P11712 whole entry): as the sequence (P11712 whole entry) above

Cytochrome P450 2C19 = Cytochrome P450 2C19 (Homo sapiens, UniProt P33261); test: as §4
Cytochrome P450 2C19, sequence (P33261 whole entry): as the sequence (P33261 whole entry) above

Cytochrome P450 1A2 = target: T2, Cytochrome P450 1A2 (Homo sapiens, UniProt P05177); test: as §5
T2 sequence (P05177 whole entry): T1 sequence (P05177 whole entry)

[29] = Metabolic stability in rat plasma assessed as compound remaining after 4 hrs; format: ADME, cell-free; settings: read-out: Stability
[30] = Metabolic stability in human assessed as compound remaining plasma after 4 hrs; format: ADME, cell-free; settings: read-out: Stability
[31] = Permeability across apical to basolateral side of human Caco2 cells; format: ADME, cell-based; settings: Caco-2, read-out: permeability
[32] = Permeability across basolateral to apical side of human Caco2 cells; format: ADME, cell-based; settings: Caco-2, read-out: permeability
[33] = system: Trypanosoma brucei brucei; test: Antiparasitic activity against Trypanosoma brucei brucei LAB 110 EATRO infected in mouse assessed as mean survival days at 50 mg/kg/day, ip bid for 4 days administered on 1st day of infection and measured through day 40 post infection; format: functional; settings: route intraperitoneal
[34] = Metabolic stability in rat whole blood assessed as compound remaining; format: ADME, tissue-based
[35] = Partition coefficient in RBCs; format: ADME, cell-based; settings: erythrocyte
[36] = system: Trypanosoma brucei brucei; test: Antiparasitic activity against Trypanosoma brucei brucei LAB 110 EATRO infected in mouse assessed as parasitemia cure incidence at 50 mg/kg/day, ip bid for 4 days administered on 1st day of infection and measured through day 40 post infection; format: functional, organism-based
Summary of the method: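 Mice, groups of five, infected i.p. on day 0 with 2.5 × 10^5 parasites; dosing from day 1 at 50 mg/kg/day i.p., given either once daily for 7 days or split twice daily for 4 days. Treatment controls got pentamidine 2 mg/kg QD i.p. for 4 days. Read-out was microscopy of ≥20 fields of wet blood smears twice weekly to day 40; cure means no parasites.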

SMILES	IC50 [1]	Papp at 4 h [2]	CLint scaled [3]	CLint scaled [4]	CLint scaled [5]	CLint scaled [6]	fraction unbound at 4 h [7]	fraction unbound at 4 h [8]	AUC [17]	AUC [18]	half-life [19]	Cmax [20]	Cmax [21]	Survival [22]	Kp (in vivo)	solubility kinetic [26]	Survival [27]	IC50 (Cytochrome P450 3A4)	IC50 (Cytochrome P450 2D6)	IC50 (Cytochrome P450 2C9)	further results
Cc1nc(N)c2ncn([C@@H]3O[C@H](CN(C)C/C=C\CN)[C@@H](O)[C@H]3O)c2n1	0.0001 µM	0.22 ×10⁻⁶ cm/s	< 11 mL/min/kg	< 4.2 mL/min/kg	< 11 mL/min/kg	< 4.2 mL/min/kg	0.588	0.643	17900 ng·h/mL	1300 ng·h/mL	7.43 h	36900 ng/mL	660 ng/mL	>30 days	7.28	> 49 µg/mL	>40 days				IC50 (CYP3A4): > 5 µM; IC50 (CYP2D6): > 5 µM; IC50 (CYP2C9): > 5 µM; IC50 (CYP2C19): > 5 µM; IC50 (CYP1A2): > 5 µM; Tmax [9]: 0.25 h; Cmax [10]: 39 ng/mL; AUC [11]: 681 ng·h/mL; AUC [12]: 49 ng·h/mL; t1/2 (Rattus norvegicus [13]): 3.17 h; half-life [14]: 1.53 h; Vdss (Rattus norvegicus [15]): 853 L/kg; bioavailability [16]: 2.1%; Survival [23]: >40 days; Activity [24]: Active; Activity [25]: Active; Activity [28]: Active
CN(C/C=C\CN)C[C@H]1O[C@@H](n2cnc3c(N)ncnc32)[C@H](F)[C@@H]1O	0.172 µM		< 11 mL/min/kg	< 4.2 mL/min/kg	< 11 mL/min/kg	< 4.2 mL/min/kg	0.767	0.523	16300 ng·h/mL	140 ng·h/mL	1.93 h	33000 ng/mL	30 ng/mL		0.86	> 47 µg/mL		> 5 µM	> 5 µM	> 5 µM	IC50 (Cytochrome P450 2C19): > 5 µM; IC50 (Cytochrome P450 1A2): > 5 µM
CN(C/C=C\CN)C[C@H]1O[C@@H](n2cnc3c(N)ncnc32)[C@H](O)[C@@H]1O	0.0014 µM	0.13 ×10⁻⁶ cm/s	< 11 mL/min/kg	< 4.2 mL/min/kg	< 11 mL/min/kg	< 4.2 mL/min/kg	0.271	0.302	20700 ng·h/mL	360 ng·h/mL	2.48 h	44800 ng/mL	80 ng/mL	>30 days	1.7	> 47 µg/mL	>40 days	> 5 µM	> 5 µM	> 5 µM	IC50 (Cytochrome P450 2C19): > 5 µM; IC50 (Cytochrome P450 1A2): > 5 µM; remaining at 4 h [29]: 100%; remaining at 4 h [30]: 100%; Papp A→B [31]: 3.25 ×10⁻⁶ cm/s; Papp B→A [32]: 2.7 ×10⁻⁶ cm/s; Survival [33]: >40 days; Stability [34]: 100%; Partition coefficient [35]: 0.28; Activity [36]: Active
